According to the M2OR odorant receptor database:
Positions count from the first letter of the chain named.

How the values were obtained:
Conditions in all cases: stereoisomer not certain
A0A140T8K4 = system: T1, A0A140T8K4
T1 sequence (whole entry): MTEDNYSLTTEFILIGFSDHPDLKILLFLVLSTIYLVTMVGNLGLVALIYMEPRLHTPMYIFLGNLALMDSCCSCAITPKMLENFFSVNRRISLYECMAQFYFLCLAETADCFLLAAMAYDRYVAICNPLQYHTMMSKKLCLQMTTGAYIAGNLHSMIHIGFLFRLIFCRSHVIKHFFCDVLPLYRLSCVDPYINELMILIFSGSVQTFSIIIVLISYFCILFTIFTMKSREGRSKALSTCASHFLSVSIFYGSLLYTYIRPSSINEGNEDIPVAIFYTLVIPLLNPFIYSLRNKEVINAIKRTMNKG
Procedure, shortened: (§1)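 Whether a receptor–molecule pair is responsive (active) rests on the original authors' judgment that its measured signal was statistically different from baseline. Pairs without that judgment are non-responsive (inactive). Sources used varied assay methods, commonly transient luciferase assays in mammalian cell lines.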

A0A2J8MY22 = system: T2, A0A2J8MY22
T2 sequence (whole entry): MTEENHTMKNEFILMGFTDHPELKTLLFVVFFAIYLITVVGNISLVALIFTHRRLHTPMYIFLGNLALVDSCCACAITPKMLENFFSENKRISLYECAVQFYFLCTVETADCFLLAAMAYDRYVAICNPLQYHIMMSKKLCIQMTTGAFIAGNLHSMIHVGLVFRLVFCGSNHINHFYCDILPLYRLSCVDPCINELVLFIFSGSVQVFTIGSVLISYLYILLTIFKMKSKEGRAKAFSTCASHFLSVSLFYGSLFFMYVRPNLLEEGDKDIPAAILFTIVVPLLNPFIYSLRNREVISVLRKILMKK
Procedure, shortened: as §1

A0A2R8ZIW4 = system: T3, A0A2R8ZIW4
T3 sequence (whole entry): T2 sequence (whole entry) with V39I, I280V
Procedure, shortened: as §1

A0A3Q7SVK8 = system: T4, A0A3Q7SVK8
T4 sequence (whole entry): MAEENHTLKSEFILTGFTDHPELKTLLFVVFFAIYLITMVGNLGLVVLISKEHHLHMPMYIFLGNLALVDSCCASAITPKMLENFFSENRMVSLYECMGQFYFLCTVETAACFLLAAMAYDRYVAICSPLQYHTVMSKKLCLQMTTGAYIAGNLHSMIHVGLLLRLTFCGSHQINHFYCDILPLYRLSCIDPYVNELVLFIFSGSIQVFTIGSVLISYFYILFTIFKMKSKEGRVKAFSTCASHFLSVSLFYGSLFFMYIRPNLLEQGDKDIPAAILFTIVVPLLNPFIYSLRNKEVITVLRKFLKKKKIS
Procedure, shortened: as §1

A0A6P3DZI2 = system: T5, A0A6P3DZI2
T5 sequence (whole entry): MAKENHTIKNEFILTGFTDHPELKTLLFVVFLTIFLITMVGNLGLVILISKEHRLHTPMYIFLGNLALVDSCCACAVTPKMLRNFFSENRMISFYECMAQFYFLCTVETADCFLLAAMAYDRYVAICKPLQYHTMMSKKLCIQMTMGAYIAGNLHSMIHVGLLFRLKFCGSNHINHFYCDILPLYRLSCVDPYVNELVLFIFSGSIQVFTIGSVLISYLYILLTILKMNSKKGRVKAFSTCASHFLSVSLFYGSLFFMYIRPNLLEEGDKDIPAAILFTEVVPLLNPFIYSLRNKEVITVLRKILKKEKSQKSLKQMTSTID
Procedure, shortened: as §1

A0A6P6H1F7 = system: T6, A0A6P6H1F7
T6 sequence (whole entry): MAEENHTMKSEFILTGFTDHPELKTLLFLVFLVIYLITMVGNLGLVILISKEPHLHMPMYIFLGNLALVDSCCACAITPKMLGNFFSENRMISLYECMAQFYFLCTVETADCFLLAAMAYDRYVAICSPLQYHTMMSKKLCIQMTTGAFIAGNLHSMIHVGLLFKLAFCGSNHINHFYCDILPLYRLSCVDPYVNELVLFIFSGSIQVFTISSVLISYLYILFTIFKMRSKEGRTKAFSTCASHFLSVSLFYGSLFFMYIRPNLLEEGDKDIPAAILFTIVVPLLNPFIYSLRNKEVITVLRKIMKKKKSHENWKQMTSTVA
Procedure, shortened: as §1

O10A6 [1] = system: O10A6
Procedure, shortened: as §1
Target sequence in this assay (as listed by the source): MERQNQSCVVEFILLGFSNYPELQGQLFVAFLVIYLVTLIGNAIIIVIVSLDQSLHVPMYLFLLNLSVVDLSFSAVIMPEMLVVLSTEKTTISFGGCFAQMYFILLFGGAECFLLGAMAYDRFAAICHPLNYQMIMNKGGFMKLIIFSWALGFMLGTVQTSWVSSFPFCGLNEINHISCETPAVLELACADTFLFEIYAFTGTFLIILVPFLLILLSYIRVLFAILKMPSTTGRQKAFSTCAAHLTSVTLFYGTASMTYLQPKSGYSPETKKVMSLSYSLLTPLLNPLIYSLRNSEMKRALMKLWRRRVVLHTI

O10A6 [2] = system: T7, O10A6; remark: listed apart in the source
T7 sequence (whole entry): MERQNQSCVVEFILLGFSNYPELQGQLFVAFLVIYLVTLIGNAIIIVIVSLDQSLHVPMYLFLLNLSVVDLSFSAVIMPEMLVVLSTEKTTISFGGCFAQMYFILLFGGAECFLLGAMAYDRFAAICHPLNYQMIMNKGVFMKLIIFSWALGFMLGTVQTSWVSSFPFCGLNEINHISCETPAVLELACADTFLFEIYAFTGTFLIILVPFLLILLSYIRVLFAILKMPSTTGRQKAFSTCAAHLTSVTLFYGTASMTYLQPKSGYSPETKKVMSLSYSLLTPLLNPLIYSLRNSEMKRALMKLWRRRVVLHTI
Procedure, shortened: as §1

O10A6 [3] = system: O10A6; remark: listed apart in the source
Procedure, shortened: as §1
Target sequence in this assay (as listed by the source): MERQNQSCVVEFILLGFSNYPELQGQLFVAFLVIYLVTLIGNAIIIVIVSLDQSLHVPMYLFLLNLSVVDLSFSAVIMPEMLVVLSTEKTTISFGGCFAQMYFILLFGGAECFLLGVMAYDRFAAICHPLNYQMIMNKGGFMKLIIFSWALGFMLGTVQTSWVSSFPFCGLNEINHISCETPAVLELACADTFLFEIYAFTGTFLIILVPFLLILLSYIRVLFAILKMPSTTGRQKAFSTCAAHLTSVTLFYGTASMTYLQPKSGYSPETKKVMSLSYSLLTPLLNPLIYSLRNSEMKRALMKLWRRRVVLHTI

A0A1L1SVG7 = system: T8, A0A1L1SVG7
T8 sequence (whole entry): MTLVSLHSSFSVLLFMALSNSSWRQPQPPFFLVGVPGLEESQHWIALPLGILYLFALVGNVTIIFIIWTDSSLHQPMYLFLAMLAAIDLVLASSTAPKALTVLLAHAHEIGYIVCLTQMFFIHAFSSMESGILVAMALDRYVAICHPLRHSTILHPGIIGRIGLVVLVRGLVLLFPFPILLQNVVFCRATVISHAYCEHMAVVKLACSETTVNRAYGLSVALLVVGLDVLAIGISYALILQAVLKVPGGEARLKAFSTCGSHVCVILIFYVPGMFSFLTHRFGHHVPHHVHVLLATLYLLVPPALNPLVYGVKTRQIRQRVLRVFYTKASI
Procedure, shortened: as §1

A0A2J8KNW9 = system: A0A2J8KNW9
Procedure, shortened: as §1

A0A2R8ZMP6 = system: A0A2R8ZMP6
Procedure, shortened: as §1

O10A2 H43R H207R K258T = system: T9, O10A2 H43R H207R K258T
T9 sequence (whole entry): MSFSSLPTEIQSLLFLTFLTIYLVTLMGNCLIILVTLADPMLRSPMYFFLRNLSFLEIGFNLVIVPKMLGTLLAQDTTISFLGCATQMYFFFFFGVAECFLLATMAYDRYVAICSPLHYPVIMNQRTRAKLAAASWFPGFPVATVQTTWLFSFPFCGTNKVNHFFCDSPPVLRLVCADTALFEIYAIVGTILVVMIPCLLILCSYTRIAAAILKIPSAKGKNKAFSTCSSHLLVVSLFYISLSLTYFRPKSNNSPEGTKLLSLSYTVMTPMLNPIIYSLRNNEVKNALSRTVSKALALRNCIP
Procedure, shortened: as §1

O10A3 C8G = system: T10, O10A3 C8G
T10 sequence (whole entry): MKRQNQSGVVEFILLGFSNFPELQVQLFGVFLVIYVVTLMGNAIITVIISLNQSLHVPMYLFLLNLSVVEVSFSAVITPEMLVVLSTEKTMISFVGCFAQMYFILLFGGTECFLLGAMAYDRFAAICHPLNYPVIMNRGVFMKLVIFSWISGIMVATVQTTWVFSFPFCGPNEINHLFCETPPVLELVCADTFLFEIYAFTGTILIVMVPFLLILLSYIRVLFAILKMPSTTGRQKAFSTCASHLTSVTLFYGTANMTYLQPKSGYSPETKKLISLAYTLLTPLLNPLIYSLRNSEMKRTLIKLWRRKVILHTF
Procedure, shortened: as §1

O10AD G65C = system: T11, O10AD G65C
T11 sequence (whole entry): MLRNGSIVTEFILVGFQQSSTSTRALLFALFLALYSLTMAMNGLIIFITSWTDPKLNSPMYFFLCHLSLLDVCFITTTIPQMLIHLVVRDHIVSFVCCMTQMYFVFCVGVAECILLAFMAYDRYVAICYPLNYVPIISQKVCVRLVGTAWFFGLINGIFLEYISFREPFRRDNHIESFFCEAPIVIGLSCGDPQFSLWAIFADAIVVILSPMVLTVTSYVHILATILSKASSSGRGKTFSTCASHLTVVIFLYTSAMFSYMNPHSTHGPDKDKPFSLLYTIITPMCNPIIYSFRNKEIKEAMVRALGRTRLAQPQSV
Procedure, shortened: as §1

O10D3 V134A R197K = system: T12, O10D3 V134A R197K
T12 sequence (whole entry): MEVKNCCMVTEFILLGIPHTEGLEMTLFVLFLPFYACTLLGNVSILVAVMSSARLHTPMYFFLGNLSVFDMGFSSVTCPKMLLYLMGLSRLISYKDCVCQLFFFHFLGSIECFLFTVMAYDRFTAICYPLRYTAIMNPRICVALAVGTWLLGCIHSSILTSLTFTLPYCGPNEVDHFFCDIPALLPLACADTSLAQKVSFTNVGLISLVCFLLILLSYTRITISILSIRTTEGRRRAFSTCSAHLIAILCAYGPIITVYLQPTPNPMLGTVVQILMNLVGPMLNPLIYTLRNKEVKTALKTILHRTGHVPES
Procedure, shortened: as §1

O10G4 L24P V195E = system: T13, O10G4 L24P V195E
T13 sequence (whole entry): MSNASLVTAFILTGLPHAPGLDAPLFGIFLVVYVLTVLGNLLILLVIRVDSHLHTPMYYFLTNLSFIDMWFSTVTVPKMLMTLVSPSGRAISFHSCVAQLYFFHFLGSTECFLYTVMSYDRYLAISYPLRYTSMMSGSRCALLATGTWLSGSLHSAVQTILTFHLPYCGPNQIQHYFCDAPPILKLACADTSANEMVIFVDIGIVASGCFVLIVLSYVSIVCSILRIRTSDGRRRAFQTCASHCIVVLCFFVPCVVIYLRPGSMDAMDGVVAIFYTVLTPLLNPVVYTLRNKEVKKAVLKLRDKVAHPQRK
Procedure, shortened: as §1

O10G7 A18V P19Q G20A = system: T14, O10G7 A18V P19Q G20A
T14 sequence (whole entry): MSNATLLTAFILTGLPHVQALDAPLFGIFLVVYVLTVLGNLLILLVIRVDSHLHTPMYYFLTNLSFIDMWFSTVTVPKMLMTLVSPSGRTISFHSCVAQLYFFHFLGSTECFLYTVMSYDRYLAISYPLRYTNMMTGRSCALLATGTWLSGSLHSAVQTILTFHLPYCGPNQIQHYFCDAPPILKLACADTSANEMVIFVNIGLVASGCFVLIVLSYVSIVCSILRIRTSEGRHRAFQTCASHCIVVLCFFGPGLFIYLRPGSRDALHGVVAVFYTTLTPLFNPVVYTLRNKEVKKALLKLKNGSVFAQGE
Procedure, shortened: as §1

O10G7 I28V = system: T15, O10G7 I28V
T15 sequence (whole entry): T14 sequence (whole entry) with V18A, Q19P, A20G, I28V
Procedure, shortened: as §1
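Further: active if original authors judged signal statistically different from baseline.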

Structure (SMILES): CCc1nccnc1C(C)=O
- odorant receptor agonist call (A0A140T8K4): inactive
- odorant receptor agonist call (A0A2J8MY22): active
- odorant receptor agonist call (A0A2R8ZIW4): active
- odorant receptor agonist call (A0A3Q7SVK8): active
- odorant receptor agonist call (A0A6P3DZI2): inactive
- odorant receptor agonist call (A0A6P6H1F7): active

Structure (SMILES): CCC(=O)OCCCc1ccccc1
- odorant receptor agonist call (O10A6 [1]): active
- odorant receptor agonist call (O10A6 [2]): active
- odorant receptor agonist call (O10A6 [3]): inactive

Structure (SMILES): CCC(C(=O)O)c1ccccc1 (centres undefined)
- odorant receptor agonist call (A0A140T8K4): inactive
- odorant receptor agonist call (A0A1L1SVG7): inactive

Structure (SMILES): COC1=C(C)OC(C)C1=O (centres undefined)
- odorant receptor agonist call (A0A140T8K4): inactive
- odorant receptor agonist call (A0A2J8MY22): active
- odorant receptor agonist call (A0A2R8ZIW4): inactive
- odorant receptor agonist call (A0A3Q7SVK8): inactive
- odorant receptor agonist call (A0A6P3DZI2): inactive
- odorant receptor agonist call (A0A6P6H1F7): inactive

Structure (SMILES): CCCCOC(=O)C(C)OC(=O)CCC (centres undefined)
- odorant receptor agonist call (A0A140T8K4): inactive
- odorant receptor agonist call (A0A1L1SVG7): inactive

Structure (SMILES): CCC(S)C(C)CO (centres undefined)
- odorant receptor agonist call (A0A2J8KNW9): inactive
- odorant receptor agonist call (A0A2R8ZMP6): inactive

Structure (SMILES): CCCCCCCC(=O)[O-].[H+]
- odorant receptor agonist call (A0A140T8K4): inactive
- odorant receptor agonist call (A0A1L1SVG7): inactive

Structure (SMILES): CCc1nccnc1C
- odorant receptor agonist call (A0A140T8K4): inactive
- odorant receptor agonist call (A0A2J8MY22): active
- odorant receptor agonist call (A0A2R8ZIW4): active
- odorant receptor agonist call (A0A3Q7SVK8): active
- odorant receptor agonist call (A0A6P3DZI2): inactive
- odorant receptor agonist call (A0A6P6H1F7): active

Structure (SMILES): CC(=O)c1cnccn1
- odorant receptor agonist call (A0A140T8K4): inactive
- odorant receptor agonist call (A0A2J8MY22): active
- odorant receptor agonist call (A0A2R8ZIW4): active
- odorant receptor agonist call (A0A3Q7SVK8): active
- odorant receptor agonist call (A0A6P3DZI2): inactive
- odorant receptor agonist call (A0A6P6H1F7): active

Structure (SMILES): C=Cc1cnccn1
- odorant receptor agonist call (A0A140T8K4): inactive
- odorant receptor agonist call (A0A2J8MY22): active
- odorant receptor agonist call (A0A2R8ZIW4): active
- odorant receptor agonist call (A0A3Q7SVK8): active
- odorant receptor agonist call (A0A6P3DZI2): inactive
- odorant receptor agonist call (A0A6P6H1F7): active

Structure (SMILES): CCC1OC(=O)C(O)=C1C (centres undefined)
- odorant receptor agonist call (O10A2 H43R H207R K258T): inactive
- odorant receptor agonist call (O10A3 C8G): inactive
- odorant receptor agonist call (O10A6 [2]): inactive
- odorant receptor agonist call (O10AD G65C): inactive
- odorant receptor agonist call (O10D3 V134A R197K): inactive
- odorant receptor agonist call (O10G4 L24P V195E): inactive
- odorant receptor agonist call (O10G7 A18V P19Q G20A): inactive
- odorant receptor agonist call (O10G7 I28V): inactive
